Measured values published in ChEMBL document CHEMBL1126163, “Decreased histamine release by luteinizing hormone-releasing hormone antagonists obtained upon translocation of the cationic amino acid from position 8 to position 7” (1992).
≈ marks a conversion by molar mass, not a printed value. Where a SMILES comes first, the peptide text is derived from it. [ ]: non-standard residue; d: D form. The star is where a group is joined. dPhe(4-Cl) = N[C@H](Cc1ccc(Cl)cc1)C(=O)O; d2Nal = N[C@H](Cc1ccc2ccccc2c1)C(=O)O; Lys(iPr) = CC(C)NCCCC[C@H](N)C(=O)O; d3Pal = N[C@H](Cc1cccnc1)C(=O)O; Nicotinoyl = O=C(c1cccnc1)*

Experiments:
Rattus norvegicus [1] = species: Rattus norvegicus; assay: Compound was evaluated for its ovulating activity in anti-ovulatory assay (AOA) by using 10 rats at the dose of 2 microgram; assay type: functional
Outline: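 Standard antiovulatory assay in 4-day cycling female rats, 10 rats per dose group. Each analogue was given at the stated dose in μg per rat, and the read-out was the number of rats ovulating out of 10.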

Rattus norvegicus [2] = species: Rattus norvegicus; assay: In vitro histamine release from isolated rat mast cells.; assay type: functional; conditions: read-out: ED50 (the source's name)
Outline: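 Histamine release from rat mast cells in vitro, run in duplicate with mast cells from three different rats. LHRH and Nal-Arg standards were included with each set of analogues. The read-out was the ED50 in μg/mL, reported as mean ± SEM.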

Row | EC50 (Rattus norvegicus [2]) [µg/mL] | Structure (SMILES) | AOA (Rattus norvegicus [1])
1 | 70 (≈ 40.9 µM) | CC(=O)N[C@H](Cc1ccc2ccccc2c1)C(=O)N[C@H](Cc1ccc(Cl)cc1)C(=O)N[C@H](Cc1cccnc1)C(=O)N[C@@H](CO)C(=O)N[C@@H](CCCCNC(=O)c1ccccn1)C(=O)N[C@H](CCCCNC(=O)c1ccccn1)C(=O)N[C@@H](CCCCNC(C)C)C(=O)N[C@@H](CCCCNC(=O)c1cccnc1)C(=O)N1CCC[C@H]1C(=O)N[C@H](C)C(N)=O | 8
2 | 2.4 (≈ 1.63 µM) | CC(=O)N[C@H](Cc1ccc2ccccc2c1)C(=O)N[C@H](Cc1ccc(Cl)cc1)C(=O)N[C@H](Cc1c[nH]c2ccccc12)C(=O)N[C@@H](CO)C(=O)N[C@@H](Cc1ccc(O)cc1)C(=O)N[C@H](CCCN=C(N)N)C(=O)N[C@@H](CCCN=C(N)N)C(=O)N[C@@H](CC(C)C)C(=O)N1CCC[C@H]1C(=O)N[C@H](C)C(N)=O | 10
3 | 0.1 (≈ 0.0681 µM) | CC(=O)N[C@H](Cc1ccc2ccccc2c1)C(=O)N[C@H](Cc1ccc(Cl)cc1)C(=O)N[C@H](Cc1c[nH]c2ccccc12)C(=O)N[C@@H](CO)C(=O)N[C@@H](Cc1ccc(O)cc1)C(=O)N[C@H](CCCN=C(N)N)C(=O)N[C@@H](CC(C)C)C(=O)N[C@@H](CCCN=C(N)N)C(=O)N1CCC[C@H]1C(=O)N[C@H](C)C(N)=O (Ac-[d2Nal][dPhe(4-Cl)][dW]SY[dR]LRP[dA]-NH2) | 
4 | > 300 | CC(=O)N[C@H](Cc1ccc2ccccc2c1)C(=O)N[C@H](Cc1ccc(Cl)cc1)C(=O)N[C@H](Cc1cccnc1)C(=O)N[C@@H](CO)C(=O)N[C@@H](CCCCNC(=O)c1cccnc1)C(=O)N[C@H](CCCCNC(=O)c1cccnc1)C(=O)N[C@@H](CC(C)C)C(=O)N[C@@H](CCCCNC(C)C)C(=O)N1CCC[C@H]1C(=O)N[C@H](C)C(N)=O [Antide] (Ac-[d2Nal][dPhe(4-Cl)][d3Pal]SK(Nicotinoyl)[dK](Nicotinoyl)L[Lys(iPr)]P[dA]-NH2) | 
